Wee1 stabilizer = Wee1 degradation inhibitors, primary screen, cell-based, HeLa, Wee1K328M-luciferase, luminescence | reporter increase, % at 5 µM | 1.2% of 220,000 active | Wee1-like protein kinase (Homo sapiens), P30291 | HeLa Luc-Wee1K328M stability; 100% = proteasome inhibitor MG132 effect;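 active = activation above the mean of all tested compounds plus 3 SD, set per screening run, cut at about 8.8% in these data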;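 also: cells exposed to compound for 20 h before luminescence read; 0% = DMSO alone and 100% = MG132 at 30 µM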
p97 inhibitor = inhibitors of human p97 ATPase, primary screen, biochemical; AID 1481, 2009; inhibition, % at 8 µM; 0.42% of 220,000 active; recombinant p97 ATPase, Kinase-Glo ATP luminescence, 3 h; in the data active = inhibition above about 15%;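 also: 0% = DMSO vehicle and 100% = wells lacking enzyme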
Target sequence (P55072 whole entry, looked up): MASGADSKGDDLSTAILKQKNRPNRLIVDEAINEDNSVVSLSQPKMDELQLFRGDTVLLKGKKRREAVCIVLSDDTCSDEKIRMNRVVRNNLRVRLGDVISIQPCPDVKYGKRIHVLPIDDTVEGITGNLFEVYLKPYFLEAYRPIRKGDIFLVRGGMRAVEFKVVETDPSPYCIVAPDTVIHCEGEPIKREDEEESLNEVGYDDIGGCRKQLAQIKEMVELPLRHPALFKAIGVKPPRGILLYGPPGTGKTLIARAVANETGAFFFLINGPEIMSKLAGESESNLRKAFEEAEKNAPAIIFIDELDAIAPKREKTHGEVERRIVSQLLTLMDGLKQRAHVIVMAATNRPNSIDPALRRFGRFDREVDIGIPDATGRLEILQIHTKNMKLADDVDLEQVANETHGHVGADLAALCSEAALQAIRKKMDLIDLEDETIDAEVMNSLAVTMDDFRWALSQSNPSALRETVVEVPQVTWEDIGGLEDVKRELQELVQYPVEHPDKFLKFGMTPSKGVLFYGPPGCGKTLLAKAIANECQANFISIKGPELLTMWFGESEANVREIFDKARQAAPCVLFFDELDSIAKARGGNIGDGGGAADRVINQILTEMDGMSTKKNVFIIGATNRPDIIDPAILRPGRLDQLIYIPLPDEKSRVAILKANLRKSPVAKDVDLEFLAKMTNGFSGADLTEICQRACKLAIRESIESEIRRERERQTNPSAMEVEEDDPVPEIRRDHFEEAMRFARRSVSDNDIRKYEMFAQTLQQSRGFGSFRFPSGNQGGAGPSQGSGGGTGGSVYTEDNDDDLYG
APP 5'UTR act = activators of APP 5'UTR luciferase reporter, primary screen, SH-SY5Y cells | SH-SY5Y APP 5'UTR luciferase reporter, luminescence; zero percent = DMSO vehicle wells | activation, % at 2 µM | 1% of 190,000 active | AID 1276, 2008;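 active = activation above a set limit, based on mean plus 3 SD of controls, cut at about 140% in these data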
MDM2 E3 inh = MDM2-luciferase reporter signal enhancers, primary screen, MDM2 E3 ligase inhibitor project, cell-based, luminescence, 1536-well. cell-based MDM2 ubiquitination luciferase reporter, 2 h; 0 = plate control, 100 = twice control, blank-subtracted. signal enhancement, % at 5 µM. 0.11% of 210,000 active. AID 1230, 2008;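 active = signal enhancement of 30% or more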;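 also: luminescence tracks abundance of the self-degrading MDM2-luciferase fusion protein; higher signal means inhibition of MDM2 E3 ligase activity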
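Assay system: stable mammalian line carrying autodegrading MDM2–luciferase fusion reporter; amount: 2000 cells seeded into each well; buffer or medium: DMEM; benchmarks: plate control and blank wells; signal: luciferase luminescence; timing: 2 h compound exposure at 37 °C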
STAT1 act = STAT1 signaling activators, primary screen, cell-based, HTS, luciferase reporter. activation (% of control), % at 5.5 µM. AID 932, 2007. NIH 3T3 STAT1-luciferase reporter, IFN-gamma, luminescence; 100% = IFN-gamma alone, no compound. 2.6% of 200,000 active;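 active = activation above the screen-wide mean activation plus 3 SD, cut at about 130% in these data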;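 also: raw ratio to IFN-gamma control signal so 100% means no change and 0% no light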
NF-kB neuron act = activators of NF-kB expression in neurons, primary screen, cell-based, HTS; fold change at 12.5 µM; human neuronal cells, NF-kB reporter expression; active compounds read high; AID 1239, 2008; 1.6% of 190,000 active; in the data active = fold change above about 3.3
An asterisk follows results filed as active; . = no result given. Sampled rows, rich in hits. Any-hit rate of the full collection: about 4.6%.

SMILES	Wee1 stabilizer	p97 inhibitor	APP 5'UTR act	MDM2 E3 inh	STAT1 act	NF-kB neuron act
CC(C)(O)C#Cc1ccc(CN2CCN(Cc3ccccc3)C(CCO)C2)s1 (stereo not drawn)	2.7	-4.5	11.2	-0.9	95.8	0.98
CCOc1cc(CNc2ncn[nH]2)ccc1OCC(=O)NC(C)(C)C	-0.5	5.8	8.7	-3.5	95.7	0.99
Cc1ccc(OCc2nc3ccccc3[nH]2)cc1	-1.2	-8.2	163.9*	-92.7	146.7*	1.08
CN(C)c1ccc(/C=N/NC(=O)c2ccccc2)cc1	4.4	-0.7	82.7	-23.6	140.5*	4.12*
COc1ccc(N=CC2=C(O)CC(C)(C)CC2=O)cc1	4.2	1.2	9.3	-34.0	133.3*	1.11
COc1ccc(N(C)C(=O)Nc2ccc3c(c2)nnn3C)cc1	-2.5	12.1	-4.8	-18.6	97.3	0.95
C/C(=N/N=C/c1ccc(N(C)C)cc1)c1ccccc1	1.9	5.2	188.7*	-72.9	132.6*	1.71
C=CCNC(=O)NC(=O)CSc1nnc(C(F)(F)F)n1C	-1.1	2.0	5.6	-13.9	91.5	1.41
O=S(=O)(Cc1ccccc1)C1CCCCC1O (stereo not drawn)	-2.8	-0.7	.	-12.3	.	.
O=c1c(-c2ccc3c(c2)OCCO3)coc2cc(O)cc(O)c12	0.6	10.2	144.7*	-26.4	119.3	5.84*
Cc1cccc(NC(=O)CSc2nnc(Cc3ccccc3)o2)c1	-2.6	3.2	-7.7	10.7	107.1	1.04
CC(=O)c1ccc(NC2=C(N3CCOCC3)C(=O)c3ccccc3C2=O)cc1	1.0	2.7	4.2	-29.6	90.9	0.7
Cc1ccc(S(=O)(=O)n2nc(OC(=O)c3ccco3)cc2N)cc1	-1.3	1.1	6.3	-1.8	105.0	1.04
O=C(/C=C/c1ccccc1Cl)c1ccc[nH]1	-2.8	-0.3	53.3	-9.6	87.0	4.3*
COc1ccccc1C1=NC(c2ccc(F)cc2)N=C1C (stereo not drawn)	-2.4	-0.1	16.6	-2.8	131.3*	1.8
COc1cccc(-c2nnc(NC(=O)c3cccs3)s2)c1	-2.2	7.4	40.8	-7.9	138.4*	1.82
O=c1n(-c2ccc(Br)cc2)cnn1-c1ncccc1[N+](=O)[O-]	8.8	-2.5	55.5	-16.5	130.5*	2.42
COc1ccc(CN=C2Nc3ccccc3CS2)cc1	0.6	-4.4	200.0*	-8.7	125.9	6.74*
O=C(CSc1nnnn1-c1ccc2c(c1)OCCO2)N1CCN(C(=O)c2ccco2)CC1	-2.0	-0.4	17.3	-7.2	94.3	1.07
Cc1ccc(S(=O)(=O)c2c(C)cc(C)nc2N2CCCC2)cc1	0.2	-0.1	-5.2	-7.9	85.8	1.08
Cc1ccc(NC(=O)CCC(=O)NNC(=O)c2ccccc2Cl)c(C)c1	3.2	0.5	2.2	-8.8	95.6	0.91
Cc1nc2cc(C(=O)O)ccc2s1	2.9	-0.6	49.9	-0.2	142.7*	2.15
CCCCCCSc1nsc(NC(C)=O)n1	3.6	-1.4	25.9	5.8	129.9*	2.61
O=[N+]([O-])c1ccc(O)c(C(C#Cc2ccccc2)N2CCOCC2)c1 (stereo not drawn)	1.1	6.7	.	-7.2	.	.
Cc1cc(C(=O)Nc2sc(C)c(-c3ccc(F)cc3)c2C(N)=O)no1	2.7	3.0	50.6	-14.1	160.9*	0.86
CN(C)C(=O)CSc1cccc2cccnc12	-0.7	11.6	-10.8	-3.1	104.8	5.12*
O=C(O)COc1ccccc1/C=N/NC(=O)CSc1nnc(SCc2ccccc2)s1	-3.6	-0.3	.	0.6	.	.
O=S(=O)(c1ccc(S(=O)(=O)N(Cc2cccs2)CC2CCCO2)cc1)N1CCCCC1 (stereo not drawn)	2.2	0.9	20.6	-15.4	129.0*	1.37
CCN(CC)S(=O)(=O)c1ccc(NC(=O)Cn2c(=O)sc3ccccc32)cc1	9.2*	-1.6	2.8	11.9	87.6	0.71
Cc1ccccc1N=Nc1c(C)[nH]n(-c2ccccc2)c1=O	-0.2	1.9	-6.7	-3.4	113.0	1.27
